Test results as given in ChEMBL document CHEMBL4396904, “Design, Synthesis, and Anti-HBV Activity of New Bis(l-amino acid) Ester Tenofovir Prodrugs” (ACS Med Chem Lett, 2019).
Activity calls are given as the source filed them. The calls are words filed in the database; no cut-off is given here.

Experiments:
[1] = Cytotoxicity against human HepG2.2.15 cells infected with HBV; format: cell-based, HepG2 2.2.15
Summary of the method: (§1)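 HepG 2.2.15 cells; IC50 is the concentration giving 50% inhibition of cytoplasmic HBV-DNA synthesis; CC50 comes from a CPE (cytopathic effect) cytotoxicity assay in the same cells. Both were derived by the Reed & Muench method, and each experiment was run at least twice separately. SI = CC50/IC50.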

Hepatitis B virus [2] = assay: Antiviral activity against HBV infected in human HepG2.2.15 cells assessed as reduction in cytoplasmic DNA synthesis by reed and munch method; format: functional, organism-based; summary of the method: as §1
[3] = Selectivity index, ratio of CC50 for human HepG2.2.15 cells to IC50 for HBV infected in human HepG2.2.15 cells; format: toxicity, cell-based; conditions: read-out: Ratio CC50/IC50; summary of the method: as §1
[4] = Toxicity against C57BL/6 mouse hydrodynamically infected with pHBV1.3 mer plasmid carrying HBV genotype D assessed as change in body weight at 0.1 to 1 mg/kg, po once daily and measured upto 6 days post treatment; format: organism-based; conditions: in vivo, 144 h
HBV genotype D [5] = assay: Antiviral activity against HBV genotype D hydrodynamically infected as pHBV1.3 mer plasmid carrying viral genome in C57BL/6 mouse assessed as reduction in serum viral DNA level at 0.1 to 1 mg/kg, po once daily and measured upto 6 days post treatment by qRT-PCR analysis; format: functional, organism-based; conditions: hepatitis B virus genotype D
Summary of the method: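 C57BL/6 mice received the HBV 1.3mer plasmid by hydrodynamic tail-vein injection. From one day later they were dosed by oral gavage twice daily at […], with vehicle groups of 20% Kolliphor HS 15 or water; ETV was given once daily. There were 5-6 mice per group. Serum HBV DNA was measured by real-time PCR on days 0, 2, 4 and 6, and body weight was tracked over the 6 days.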

Hepatitis B virus [6] = assay: Potency index, ratio of Lamivudine IC50 to compound IC50 for antiviral activity against HBV infected in human HepG2.2.15 cells; format: functional
Hepatitis B virus [7] = assay: Potency index, ratio of TFV IC50 to compound IC50 for antiviral activity against HBV infected in human HepG2.2.15 cells; format: functional
Rattus norvegicus [8] = assay: Ratio of compound oral bioavailability in Sprague-Dawley rat at 45.5 mg/kg administered as single dose to TFV oral bioavailability in Sprague-Dawley rat at 20 mg/kg administered as single dose by HPLC analysis; format: ADME, organism-based; conditions: in vivo
Summary of the method: (§2)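 SD rats received a single oral dose at equimolar […] (TFV 20 mg/kg); intravenous TFV was given at 5 mg/kg. PK parameters were derived from plasma TFV, including oral bioavailability F; n = 3 per group.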

Rattus norvegicus [9] = assay: Ratio of compound oral bioavailability in Sprague-Dawley rat at 45.5 mg/kg administered as single dose to TDF oral bioavailability in Sprague-Dawley rat at 44.3 mg/kg administered as single dose by HPLC analysis; format: ADME, organism-based; conditions: in vivo; summary of the method: as §2
Hepatitis B virus [10] = assay: Antiviral activity against HBV infected in pekin duck assessed as reduction in serum viral DNA level administered via oral gavage twice daily for 14 days and measured on day 14 post treatment and on day 3 after treatment cessation by qRT-PCR analysis; format: functional, organism-based
Summary of the method: (§3)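 DHBV-infected ducks, six per group, were gavaged twice daily at 0.1, 0.2 or […] or with vehicle (0.5% CMC-Na or water); 3TC was given orally once daily. Blood was collected at day 0 (pretreatment), day 7, day 14 and 3 days after cessation. Serum DHBV DNA was extracted and quantified by real-time PCR. Body weight was monitored during treatment. Comparison was against vehicle.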

[11] = Toxicity against Pekin duck infected with HBV assessed as change in body weight at 0.1 to 0.4 mmol/kg, po twice daily for 14 days administered via gavage and measured every day during compound dosing; format: organism-based; conditions: anas platyrhynchos, in vivo, 336 h; summary of the method: as §3
HBV genotype D [12] = assay: Antiviral activity against HBV genotype D hydrodynamically infected as pHBV1.3 mer plasmid carrying viral genome in C57BL/6 mouse assessed as reduction in serum viral DNA level administered via oral gavage twice daily and measured upto 6 days post treatment by qRT-PCR analysis; format: functional, organism-based; conditions: hepatitis B virus genotype D
Summary of the method: (§4)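 C57BL/6 mice were hydrodynamically injected with HBV 1.3mer plasmid. From one day later (day 0), they were gavaged twice daily at […] or with vehicle; ETV was given orally once daily; n = 5-6 per group. Blood was taken at days 0, 2, 4 and 6, and serum HBV DNA was measured by real-time PCR. Body weight was recorded over 6 days of treatment. Significance was set against vehicle.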

HBV genotype D [13] = assay: Antiviral activity against HBV genotype D hydrodynamically infected as pHBV1.3 mer plasmid carrying viral genome in C57BL/6 mouse assessed as log10 reduction in serum viral DNA level at 0.10 to 0.50 mmol/kg/day, po via gavage administered as twice daily dosage and measured on day 4 post treatment by qRT-PCR analysis; format: functional, hepatitis B virus genotype D; summary of the method: as §4
Hepatitis B virus [14] = assay: Antiviral activity against HBV infected in pekin duck assessed as reduction in serum viral DNA level at 0.4 mmol/kg, po once daily for 14 days and measured on days 7, 14 post treatment and on day 3 after treatment cessation by qRT-PCR analysis; format: functional, organism-based
[15] = Toxicity against Pekin duck infected with HBV assessed as change in body weight at 0.2 to 0.4 mmol/kg, […] for 14 days and measured every day during compound dosing; format: organism-based; conditions: anas platyrhynchos, in vivo, po, 336 h
Summary of the method: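 DHBV-infected ducks, six per group, were gavaged twice daily at 0.1, 0.2 or […], with vehicle groups of 0.5% CMC-Na or water; 3TC was given orally once daily. Serum DHBV DNA was measured by real-time PCR on days 0, 7 and 14 and 3 days after dosing stopped, and body weight was monitored. Data are mean ± SD.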

[16] = Clearance in Sprague-Dawley rat at 5 mg/kg, iv; format: ADME, organism-based; conditions: in vivo
Summary of the method: (§5)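 Male/female unspecified SD rats, n = 3 per group, received a single dose of TFV at 20 mg/kg by mouth or 5 mg/kg intravenously. Prodrugs were given orally at an equimolar […]. PK parameters were calculated for the released TFV and reported as means.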

[17] = Half-life in Sprague-Dawley rat at 5 mg/kg, iv; format: ADME, organism-based; conditions: in vivo; summary of the method: as §5
[18] = AUC(0 to infinity) in Sprague-Dawley rat at 5 mg/kg, iv; format: ADME, organism-based; set-up: dose 5 mg/kg, route intravenous, time infinity; conditions: in vivo; summary of the method: as §5
[19] = Half-life in Sprague-Dawley rat at 20 mg/kg, po administered as single dose and measured after 0.25 to 24 hrs by HPLC analysis; format: ADME, organism-based; conditions: in vivo; summary of the method: as §5
[20] = Tmax in Sprague-Dawley rat at 20 mg/kg, po administered as single dose and measured after 0.25 to 24 hrs by HPLC analysis; format: ADME, organism-based; conditions: in vivo; summary of the method: as §5
[21] = Cmax in Sprague-Dawley rat at 20 mg/kg, po administered as single dose and measured after 0.25 to 24 hrs by HPLC analysis; format: ADME, organism-based; set-up: dose 20 mg/kg, route oral; conditions: in vivo; summary of the method: as §5
[22] = AUC(0 to infinity) in Sprague-Dawley rat at 20 mg/kg, po administered as single dose and measured after 0.25 to 24 hrs by HPLC analysis; format: ADME, organism-based; set-up: dose 20 mg/kg, time infinity, route oral; conditions: in vivo; summary of the method: as §5
[23] = Oral bioavailability in Sprague-Dawley rat at 20 mg/kg administered as single dose and measured after 0.25 to 24 hrs by HPLC analysis; format: ADME, organism-based; conditions: in vivo; summary of the method: as §5

Structure (SMILES) | CC50 [1] [µM] | IC50 (Hepatitis B virus [2]) [µM] | selectivity ratio [3] | other results
CC[C@H](C)[C@H](N)C(=O)OCCOP(=O)(CO[C@H](C)Cn1cnc2c(N)ncnc21)OCCOC(=O)[C@@H](N)[C@@H](C)CC | 294 | 12.2 | 24 | 
CC[C@H](C)[C@H](N)C(=O)OCCCOP(=O)(CO[C@H](C)Cn1cnc2c(N)ncnc21)OCCCOC(=O)[C@@H](N)[C@@H](C)CC | 315 | > 49.6 |  | 
CC(C)C[C@H](N)C(=O)OCCOP(=O)(CO[C@H](C)Cn1cnc2c(N)ncnc21)OCCOC(=O)[C@@H](N)CC(C)C | 218 | > 13 |  | 
C=C1[C@H](CO)[C@@H](O)C[C@@H]1n1cnc2c(=O)[nH]c(N)nc21.O [ENTECAVIR] |  |  |  | Activity [4]: Non-Toxic; inhibition (HBV genotype D [5]): Active
CC(C)[C@H](N)C(=O)OCOP(=O)(CO[C@H](C)Cn1cnc2c(N)ncnc21)OCOC(=O)[C@@H](N)C(C)C.Cl | 57.3 | 0.71 | 80 | Ratio IC50 (Hepatitis B virus [6]): 3; Ratio IC50 (Hepatitis B virus [7]): 22; Ratio (Rattus norvegicus [8]): 7; Ratio (Rattus norvegicus [9]): 3; inhibition (Hepatitis B virus [10]): Dose-dependent effect; Activity [11]: Non-Toxic; inhibition (HBV genotype D [12]): Dose-dependent effect; log(activity) (HBV genotype D [13]): 1.1
CC(C)[C@H](N)C(=O)OCCCOP(=O)(CO[C@H](C)Cn1cnc2c(N)ncnc21)OCCCOC(=O)[C@@H](N)C(C)C | 51.9 | > 3.24 |  | 
CC(C)[C@H](N)C(=O)OCCOP(=O)(CO[C@H](C)Cn1cnc2c(N)ncnc21)OCCOC(=O)[C@@H](N)C(C)C | 218 | 2.6 | 84 | 
Nc1ccn([C@@H]2CS[C@H](CO)O2)c(=O)n1 [LAMIVUDINE] | > 218 | 2.22 | > 98 | inhibition (Hepatitis B virus [14]): Active; Activity [15]: Non-Toxic
C[C@H](Cn1cnc2c(N)ncnc21)OCP(=O)(O)O [TENOFOVIR ANHYDROUS] | 435 | 16 | 27 | clearance [16]: 5.35 mL/min/kg; half-life [17]: 10.2 h; AUC(0-inf) [18]: 15800 ng·h/mL; half-life [19]: 3.56 h; Tmax [20]: 0.833 h; Cmax [21]: 207 ng/mL; AUC(0-inf) [22]: 888 ng·h/mL; bioavailability [23]: 1.41%
CC(C)C[C@H](N)C(=O)OCCCOP(=O)(CO[C@H](C)Cn1cnc2c(N)ncnc21)OCCCOC(=O)[C@@H](N)CC(C)C | 218 | 4.22 | 47 | 
CC(C)OC(=O)OCOP(=O)(CO[C@H](C)Cn1cnc2c(N)ncnc21)OCOC(=O)OC(C)C.O=C(O)/C=C/C(=O)O [TENOFOVIR DISOPROXIL FUMARATE] | 20.7 | 0.85 | 24 | inhibition (Hepatitis B virus [10]): Dose-dependent effect; Activity [11]: Non-Toxic; log(activity) (HBV genotype D [13]): 1.7
C[C@H](Cn1cnc2c(N)ncnc21)OCP(=O)(OCCOC(=O)[C@@H](N)Cc1ccccc1)OCCOC(=O)[C@@H](N)Cc1ccccc1 | 315 | 2.93 | 97 | 
